Activity calls are given as the source filed them. The rule behind the calls is not given here.

Data set [1] is described as follows: Cytotoxicity against mouse BMM cells assessed as cell survival after 4 days by MTT assay. Format: cell-based. Particulars: bmmc, 96 h. The method in brief: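 BMMs were kept in α-MEM with M-CSF (30 ng/mL) with or without compound (10 µM) for 4 days. MTT was added for 5 h in the dark, then 10% SDS in 0.01 M HCl was added overnight. Absorbance was read at 570 nm. Mean ± SD, three independent experiments.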

Another data set deals with BMMC. Nature of the data set: Antiosteoclast activity in mouse BMM cells assessed as reduction of LPS-induced osteoclast formation at 10 uM after 4 days by TRAP+ staining based light microscopy. Format: functional, cell-based.
Data set [2] deals with T1, Tumor necrosis factor ligand superfamily member 11 (Mus musculus) (UniProt O35235).
T1 sequence (whole entry): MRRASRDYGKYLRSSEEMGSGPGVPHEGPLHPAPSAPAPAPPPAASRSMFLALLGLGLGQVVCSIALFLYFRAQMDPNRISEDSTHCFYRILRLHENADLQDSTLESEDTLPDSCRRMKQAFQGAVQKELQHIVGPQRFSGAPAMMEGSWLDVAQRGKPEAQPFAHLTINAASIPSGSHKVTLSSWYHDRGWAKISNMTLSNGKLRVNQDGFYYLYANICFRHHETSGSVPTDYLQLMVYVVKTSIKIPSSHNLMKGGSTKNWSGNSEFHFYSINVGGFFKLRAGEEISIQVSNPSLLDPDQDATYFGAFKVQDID
The following applies: BMM, 10 uM.

The target of data set [3] is T1, Tumor necrosis factor ligand superfamily member 11 (Mus musculus). Particulars: BMM, 10 uM. This is another data set of the same source.
The target is the same in data set [4]. The following applies: BMMC, 10 uM.
The target of data set [5] is T2, Polyunsaturated fatty acid 5-lipoxygenase (Mus musculus, UniProt P48999).
T2 sequence (P48999 whole entry): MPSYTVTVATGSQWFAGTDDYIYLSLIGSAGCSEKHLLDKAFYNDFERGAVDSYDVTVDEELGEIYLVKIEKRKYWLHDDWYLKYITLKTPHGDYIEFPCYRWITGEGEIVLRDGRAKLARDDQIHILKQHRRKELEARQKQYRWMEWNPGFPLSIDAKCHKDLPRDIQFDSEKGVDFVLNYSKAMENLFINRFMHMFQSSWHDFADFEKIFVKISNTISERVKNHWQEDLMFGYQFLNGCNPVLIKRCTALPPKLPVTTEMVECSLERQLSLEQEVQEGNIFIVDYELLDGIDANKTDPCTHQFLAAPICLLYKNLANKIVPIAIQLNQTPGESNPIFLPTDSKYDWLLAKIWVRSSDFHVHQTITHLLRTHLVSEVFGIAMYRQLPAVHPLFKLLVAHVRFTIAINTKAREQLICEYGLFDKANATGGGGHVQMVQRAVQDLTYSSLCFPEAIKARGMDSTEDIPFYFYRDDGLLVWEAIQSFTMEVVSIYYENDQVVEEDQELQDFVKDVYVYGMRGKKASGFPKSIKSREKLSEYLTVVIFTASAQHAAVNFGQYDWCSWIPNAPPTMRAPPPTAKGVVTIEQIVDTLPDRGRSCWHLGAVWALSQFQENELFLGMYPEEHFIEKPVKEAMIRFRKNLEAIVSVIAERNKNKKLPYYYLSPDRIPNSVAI
Nature of the data set: Inhibition of 5-LO in mouse BMMC cells assessed as formation of LTC4 after 30 mins by enzyme immunoassay.

A further data set concerns Mus musculus. Put plainly: Antiosteoclast activity in mouse assessed as reduction of LPS-induced osteoclast formation in calvarial bone at 5 mg/kg, ip administered daily with LPS challenge after first day of compound dosing measured 6 days after LPS injection. Format: functional, organism-based. The method in brief:
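Six-week-old male mice, three groups, received compound at 5 mg/kg ip daily or vehicle (corn oil/DMSO 9:1). After one day, LPS (5 mg/kg) or PBS was injected subcutaneously over the calvaria. Mice were killed 6 days post-LPS. Whole calvariae were fixed in 4% paraformaldehyde and TRAP-stained, and TRAP⁺ area was quantified by image analysis.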

The target in data set [6] is T1, Tumor necrosis factor ligand superfamily member 11 (Mus musculus). Particulars: BMM, 10 uM. The source holds these as a separate data set.
For data set [7] the target is unchanged. The following applies: BMM, 10 uM. The source holds these as a separate data set.

The IC50 is the concentration at which inhibition is half-maximal. For the compound `CCc1ccc(Nc2nc3cc(NC(=O)CCCCOc4ccc(/C(N)=N/O)cc4)ccc3o2)cc1`, the Activity entry in data set [1] is recorded as “Non-toxic”. Moreover, the outcome in the data set on BMMC and with Mus musculus was Active. The inhibition result in data set [2], in data set [3], in data set [6] and in data set [7] was “Active” each time. Further, in data set [4], the inhibition entry was “inactive”. For the same compound, in [5], the IC50 amounted to 1.72 µM.

`N/C(=N\O)c1ccc(OCCCCC(=O)Nc2ccc3oc(Nc4ccccc4)nc3c2)cc1`: the IC50 in [5] stood at 4.1 µM.

`COc1ccc(Nc2nc3cc(NC(=O)CCCCOc4ccc(/C(N)=N/O)cc4)ccc3o2)cc1`: the IC50 in data set [5] was found to be 4.9 µM.

For the origin of these results see ChEMBL document CHEMBL3627666, “5-Lipoxygenase inhibitors suppress RANKL-induced osteoclast formation via NFATc1 expression” (Bioorg Med Chem, 2015).
